# Source: ChEMBL document CHEMBL4477201, “Imidazopyridine and Pyrazolopiperidine Derivatives as Novel Inhibitors of Serine Palmitoyl Transferase” (J Med Chem, 2016)
# The source made the active and inactive calls. The rule behind the calls is not given here.
# What was measured:
# [1] = target: T1, Serine palmitoyltransferase 1 (Homo sapiens, UniProt O15269); assay: Inhibition of human SPT1 expressed in microsomes of HEK293 cells incubated for 1hr by LC/MS analysis
# T1 sequence (O15269 whole entry): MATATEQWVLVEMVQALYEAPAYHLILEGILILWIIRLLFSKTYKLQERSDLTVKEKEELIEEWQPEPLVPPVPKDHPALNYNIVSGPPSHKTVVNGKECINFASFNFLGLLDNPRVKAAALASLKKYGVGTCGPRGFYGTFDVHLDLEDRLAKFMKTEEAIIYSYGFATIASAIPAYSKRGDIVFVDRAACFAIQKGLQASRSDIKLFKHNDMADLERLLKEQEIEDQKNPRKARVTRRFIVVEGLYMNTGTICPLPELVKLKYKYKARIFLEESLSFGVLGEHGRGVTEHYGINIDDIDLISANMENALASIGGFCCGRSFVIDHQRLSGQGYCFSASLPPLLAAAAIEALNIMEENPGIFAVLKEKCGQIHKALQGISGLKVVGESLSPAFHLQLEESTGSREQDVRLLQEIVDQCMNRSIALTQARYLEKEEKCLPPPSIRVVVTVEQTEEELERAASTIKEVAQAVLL
# Method in brief: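 SPT source was a microsomal fraction from HEK293 cells, with serine and palmitoyl coenzyme A as substrates. Formation of 3-ketodeoxysphinganine quantified by LC/MS. Inhibition determined at 10 concentrations per compound to give IC50.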
# [2] = target: T2, Serine palmitoyltransferase 1 (Homo sapiens) (UniProt O15269); assay: (§1) Inhibition of SPT1 in human MCF7 cells assessed as suppression of 14C-serine incorporation into ceramide incubated for 2 hrs in presence of 4-HPR; assay type: cell-based
# T2 sequence (whole entry): T1 sequence (O15269 whole entry)
# Method in brief: (§2)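 Human MCF-7 cells incubated 2 h with a range of compound concentrations or DMSO control media. Medium contained 14C-serine plus 25 uM 4-HPR to activate SPT. 14C-serine-labeled ceramide products quantified to give EC50.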
# [3] = target: T1, Serine palmitoyltransferase 1; assay: as §1; assay type: cell-based; method in brief: as §2
# [4] = Toxicity in diet-induced obese C57Bl/6 mouse assessed as decrease in food intake at 25 mg/kg, po qd for 4 weeks; assay type: organism-based; conditions: in vivo, 672 h
# Method in brief: (§3)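 Food intake monitored in DIO mice during 4 weeks of daily oral dosing.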
# [5] = Fraction unbound in rat; assay type: ADME
# Rattus norvegicus [6] = assay: Increase in HDL level in cholic acid/cholesterol-fed Sprague-Dawley rat model of dyslipidemia administered bid through oral gavage measured after 1 week by FPLC analysis relative to vehicle-treated control; assay type: functional, organism-based
# Method in brief: (§4)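 Sprague Dawley rats fed a cholic acid/cholesterol diet for 14 days, then dosed orally BID for 7 days at five dose levels, n=6. Serum ceramides and VLDL and HDL cholesterol compared with vehicle (dose 0). Mean ± SEM; Dunnett's test, p<0.05.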
# [7] = Dissociation constant, pKa of the compound; assay type: physicochemical
# [8] = Lipophilicity, log P of compound; assay type: physicochemical; conditions: octanol/water
# [9] = Drug uptake in diet-induced obese C57Bl/6 mouse liver at 1 mg/kg, po qd for 4 weeks measured 6 hrs post last dose; assay type: ADME, organism-based; conditions: read-out: Drug uptake
# Method in brief: (§5)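 Male DIO mice dosed orally for 4 weeks. Sacrificed 6 h after the last dose. Compound measured in serum (ng/mL) and liver (ng/g), and the liver:serum ratio calculated.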
# [10] = AUC (0 to 24 hrs) in Sprague-Dawley rat at 1 mg/kg, iv; assay type: ADME, organism-based; parameters: time < 24 hr, dose 1 mg/kg, route intravenous; conditions: in vivo
# Method in brief: (§6)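 Single dose to fasted male Sprague Dawley rats, IV at 1 mg/kg or oral at 3 mg/kg. Plasma levels followed to derive AUC0-24hr, Cmax, half-life, Vdss and oral bioavailability.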
# [11] = Cmax in Sprague-Dawley rat at 1 mg/kg, iv; assay type: ADME, organism-based; parameters: dose 1 mg/kg, route intravenous; conditions: in vivo; method in brief: as §6
# [12] = Half life in Sprague-Dawley rat at 1 mg/kg, iv; assay type: ADME, organism-based; conditions: in vivo; method in brief: as §6
# [13] = Volume of distribution at steady state in Sprague-Dawley rat at 1 mg/kg, iv; assay type: ADME, organism-based; conditions: in vivo, read-out: Vdss; method in brief: as §6
# [14] = AUC (0 to 24 hrs) in Sprague-Dawley rat at 3 mg/kg,po; assay type: ADME, organism-based; parameters: time < 24 hr, dose 3 mg/kg, route oral; conditions: in vivo; method in brief: as §6
# [15] = Cmax in Sprague-Dawley rat at 3 mg/kg,po; assay type: ADME, organism-based; parameters: dose 3 mg/kg, route oral; conditions: in vivo; method in brief: as §6
# [16] = Half life in Sprague-Dawley rat at 3 mg/kg,po; assay type: ADME, organism-based; conditions: in vivo; method in brief: as §6
# [17] = Volume of distribution at steady state in Sprague-Dawley rat at 3 mg/kg,po; assay type: ADME, organism-based; conditions: in vivo
# Method in brief: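 Male Sprague Dawley rats, fasted, single oral dose of 3 mg/kg. A parallel arm received 1 mg/kg IV. Plasma was sampled for pharmacokinetics over 0-24 hr. Steady-state volume of distribution is reported […], in mL/kg.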
# [18] = Oral bioavailability in Sprague-Dawley rat at 3 mg/kg; assay type: ADME, organism-based; conditions: in vivo; method in brief: as §6
# Mus musculus [19] = assay: Reduction in total plasma ceramide level in C57BL6 mouse administered through gavage after 6 hrs by mass spectrometry relative to vehicle-treated control; assay type: functional
# Method in brief: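 Normal C57bl6 mice given a single oral dose at six dose levels, n=3 per group. Plasma collected 6 h post dose. C16:0, C20:0, C22:0, C24:0 and C24:1 ceramides measured by mass spectrometry and summed; total reduction calculated versus vehicle. ED50 derived from the dose-response; mean ± SEM.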
# Rattus norvegicus [20] = assay: Reduction in vLDL level in cholic acid/cholesterol-fed Sprague-Dawley rat model of dyslipidemia at 1 to 60 mg/kg administered bid through oral gavage measured after 1 week by FPLC analysis relative to vehicle-treated control; assay type: functional, organism-based; method in brief: as §4
# Rattus norvegicus [21] = assay: Reduction in total plasma ceramide level in cholic acid/cholesterol-fed Sprague-Dawley rat model of dyslipidemia at 10 to 60 mg/kg administered bid through oral gavage measured after 1 week by FPLC analysis relative to vehicle-treated control; assay type: functional, organism-based; method in brief: as §4
# Mus musculus [22] = assay: Reduction in total plasma ceramide level in diet-induced obese C57BL6 mouse administered daily through oral gavage for 28 days measured 2 hrs post last dose relative to lean control; assay type: functional, organism-based
# Method in brief: (§7)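 DIO mice dosed orally for 28 days, with myriocin as positive control and lean mice as reference. Total and C18:0 plasma ceramides measured 2 h after the final dose.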
# Mus musculus [23] = assay: Reduction in plasma C18:0 ceramide level in diet-induced obese C57BL6 mouse at 1 to 60 mg/kg administered daily through oral gavage for 28 days measured 2 hrs post last dose relative to lean control; assay type: functional, organism-based; method in brief: as §7
# [24] = Toxicity in rat assessed as induction of gastric enteropathy during 14 days toxicology study; conditions: in vivo, 336 h
# Mus musculus [25] = assay: Reduction in blood glucose in diet-induced obese C57BL6 mouse at 25 mg/kg, po qd for 4 weeks by oral glucose tolerance test relative to lean control; assay type: functional, organism-based
# Method in brief: (§8)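 After 4 weeks of oral dosing, DIO mice underwent an oral glucose tolerance test. Insulin and glucose AUC compared with lean mice; trend assessed by ANOVA trend analysis.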
# Mus musculus [26] = assay: Reduction in serum insulin in diet-induced obese C57BL6 mouse at 25 mg/kg, po qd for 4 weeks by oral glucose tolerance test relative to lean control; assay type: functional, organism-based; method in brief: as §8
# [27] = Toxicity in diet-induced obese C57Bl/6 mouse assessed as decrease in food intake at 10 mg/kg, po qd for 4 weeks; assay type: organism-based; conditions: in vivo, 672 h; method in brief: as §3
# [28] = Drug uptake in diet-induced obese C57Bl/6 mouse serum at 1 mg/kg, po qd for 4 weeks measured 6 hrs post last dose; assay type: ADME, organism-based; conditions: read-out: Drug uptake; method in brief: as §5
# [29] = Drug uptake in diet-induced obese C57Bl/6 mouse serum at 3 mg/kg, po qd for 4 weeks measured 6 hrs post last dose; assay type: ADME, organism-based; conditions: read-out: Drug uptake; method in brief: as §5
# [30] = Drug uptake in diet-induced obese C57Bl/6 mouse serum at 10 mg/kg, po qd for 4 weeks measured 6 hrs post last dose; assay type: ADME, organism-based; conditions: read-out: Drug uptake; method in brief: as §5
# [31] = Drug uptake in diet-induced obese C57Bl/6 mouse serum at 0.1 mg/kg, po qd for 4 weeks measured 6 hrs post last dose; assay type: ADME, organism-based; conditions: read-out: Drug uptake; method in brief: as §5
# [32] = Drug uptake in diet-induced obese C57Bl/6 mouse serum at 25 mg/kg, po qd for 4 weeks measured 6 hrs post last dose; assay type: ADME, organism-based; conditions: read-out: Drug uptake; method in brief: as §5
# [33] = Drug uptake in diet-induced obese C57Bl/6 mouse liver at 3 mg/kg, po qd for 4 weeks measured 6 hrs post last dose; assay type: ADME, organism-based; conditions: read-out: Drug uptake; method in brief: as §5
# [34] = Drug uptake in diet-induced obese C57Bl/6 mouse liver at 10 mg/kg, po qd for 4 weeks measured 6 hrs post last dose; assay type: ADME, organism-based; conditions: read-out: Drug uptake; method in brief: as §5
# [35] = Drug uptake in diet-induced obese C57Bl/6 mouse liver at 0.1 mg/kg, po qd for 4 weeks measured 6 hrs post last dose; assay type: ADME, organism-based; conditions: read-out: Drug uptake; method in brief: as §5
# [36] = Drug uptake in diet-induced obese C57Bl/6 mouse liver at 25 mg/kg, po qd for 4 weeks measured 6 hrs post last dose; assay type: ADME, organism-based; conditions: read-out: Drug uptake; method in brief: as §5
# [37] = Ratio of drug uptake in diet-induced obese C57Bl/6 mouse liver to serum at 1 mg/kg, po qd for 4 weeks measured 6 hrs post last dose; assay type: ADME, organism-based; method in brief: as §5
# [38] = Ratio of drug uptake in diet-induced obese C57Bl/6 mouse liver to serum at 3 mg/kg, po qd for 4 weeks measured 6 hrs post last dose; assay type: ADME, organism-based; method in brief: as §5
# [39] = Ratio of drug uptake in diet-induced obese C57Bl/6 mouse liver to serum at 10 mg/kg, po qd for 4 weeks measured 6 hrs post last dose; assay type: ADME, organism-based; method in brief: as §5
# [40] = Ratio of drug uptake in diet-induced obese C57Bl/6 mouse liver to serum at 0.1 mg/kg, po qd for 4 weeks measured 6 hrs post last dose; assay type: ADME, organism-based; conditions: other tissue; method in brief: as §5
# [41] = Ratio of drug uptake in diet-induced obese C57Bl/6 mouse liver to serum at 25 mg/kg, po qd for 4 weeks measured 6 hrs post last dose; assay type: ADME, organism-based; method in brief: as §5
# Mus musculus [42] = assay: Reduction in total liver ceramide level in diet-induced obese C57BL6 mouse at 1 to 60 mg/kg administered daily through oral gavage for 28 days measured 6 hrs post last dose relative to lean control; assay type: functional, organism-based
# Method in brief: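 Liver total ceramide levels measured in DIO mice after 4 weeks of oral dosing.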
compound,measurement,setting,value
CCCCCCC(=O)N1CCc2c(c(-c3ccc(C(C)(C)C(=O)O)cc3)nn2C)C1,IC50,[1],0.0639 µM
same,inhibition,[2],Dose-dependent effect
same,EC50,[3],4.22 µM
same,Activity,[4],Toxic
same,fraction unbound,[5],0.02
same,Activity,Rattus norvegicus [6],Dose-dependent effect
same,pKa,[7],4.19
same,logP,[8],4.66
same,concentration at 6 h,[9],61200 ng/g
same,AUC(0-t) at 24 h,[10],190 ng·h/mL
same,Cmax,[11],756 ng/mL
same,half-life,[12],5.17 h
same,Vd,[13],8.33 L/kg
same,AUC(0-t) at 24 h,[14],155 ng·h/mL
same,Cmax,[15],16.3 ng/mL
same,half-life,[16],7.65 h
same,Vdss,[17],126 L/kg
same,bioavailability,[18],33%
same,Activity,Mus musculus [19],Dose-dependent effect
same,ED50,"Mus musculus [19]; C57BL6, po",8.8 mg/kg
same,Activity,Rattus norvegicus [20],inactive
same,Activity,Rattus norvegicus [21],Active
same,Activity,Mus musculus [22],Dose-dependent effect
same,Activity,Mus musculus [23],Active
same,Activity,[24],Toxic
same,Activity,Mus musculus [25],Active
same,Activity,Mus musculus [26],Active
same,Activity,[27],Non-Toxic
same,concentration at 6 h,[28],141 ng/mL
same,concentration at 6 h,[29],665 ng/mL
same,concentration at 6 h,[30],855 ng/mL
same,concentration at 6 h,[31],5 ng/mL
same,concentration at 6 h,[32],1210 ng/mL
same,concentration at 6 h,[33],83800 ng/g
same,concentration at 6 h,[34],130000 ng/g
same,concentration at 6 h,[35],26500 ng/g
same,concentration at 6 h,[36],119000 ng/g
same,Kp at 6 h,[37],434
same,Kp at 6 h,[38],126
same,Kp at 6 h,[39],152
same,Ratio,[40],5292
same,Kp at 6 h,[41],99
same,Activity,Mus musculus [42],Active
